Test results from ChEMBL document CHEMBL1134964, “Heterocyclic benzazole derivatives with antimycobacterial in vitro activity” (2002).
Values after ≈ are worked out from the molar mass of the structure shown.

Experiments:
Assay type in all cases: functional
[1] = test system: Mycobacterium tuberculosis; test: In vitro inhibition of Mycobacterium Tuberculosis (My 331/88) growth after 21 days culture.; conditions: 504 h
Summary of the method: (§1)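 Micromethod broth MIC. Compounds tested at 500, 250, 125, 32, 16, 8, 4 and 2, plus one intermediate level between 125 and 32. Plates incubated at 37 C and read at 7, 14 and 21 days. MIC is the lowest concentration at which growth of the mycobacteria was inhibited. MIC could not be set where solubility in the test medium was limited.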

Mycobacterium avium [2] = test: In vitro inhibition of Mycobacterium Avium growth after 14 days culture.; conditions: 336 h; summary of the method: as §1
Mycobacterium kansasii [3] = test: In vitro inhibition of Mycobacterium Kansasi (My 6 509/96) growth after 14 days culture.; conditions: 336 h
Mycobacterium kansasii [4] = test: In vitro inhibition of Mycobacterium Kansasi (My 235/80) growth after 7 days culture.; conditions: 168 h
Mycobacterium kansasii [5] = test: In vitro inhibition of Mycobacterium Kansasi (My 6 509/96) growth after 21 days culture.; conditions: 504 h
Mycobacterium kansasii [6] = test: In vitro inhibition of Mycobacterium Kansasi (My 6 509/96) growth after 7 days culture.; conditions: 168 h
Mycobacterium kansasii [7] = test: In vitro inhibition of Mycobacterium Kansasi (My 235/80) growth after 14 days culture.; conditions: 336 h
Mycobacterium avium [8] = test: In vitro inhibition of Mycobacterium Avium (My 330/88) growth after 21 days culture.; conditions: 504 h; summary of the method: as §1
Mycobacterium kansasii [9] = test: In vitro inhibition of Mycobacterium Kansasi (My 235/80) growth after 21 days culture.; conditions: 504 h
[10] = test system: Mycobacterium tuberculosis; test: In vitro inhibition of Mycobacterium Tuberculosis (My 331/88) growth after 14 days culture.; conditions: 336 h; summary of the method: as §1
[11] = Ratio of cytotoxicity to minimum inhibitory concentration of Mycobacterium tuberculosis My 331/88 was evaluated
HeLa = test: The compound was tested for cytotoxicity against HeLa cells.; conditions: Homo sapiens
Mycobacterium kansasii [12] = test: In vitro minimum inhibitory concentration the compound for anti-mycobacterial activity was determined against Mycobacterium kansasii (My 235/80) by micromethod after 21 days of incubation; conditions: 504 h
Mycobacterium kansasii [13] = test: In vitro minimum inhibitory concentration the compound for anti-mycobacterial activity was determined against Mycobacterium kansasii (My 235/80) by micromethod after 14 days of incubation; conditions: 336 h
Mycobacterium kansasii [14] = test: In vitro minimum inhibitory concentration the compound for anti-mycobacterial activity was determined against Mycobacterium kansasii (My 6 509/96) by micromethod after 7 days of incubation; conditions: 168 h

Row | SMILES | MIC [1] | MIC (Mycobacterium avium [2]) | MIC (Mycobacterium kansasii [3]) | MIC (Mycobacterium kansasii [4]) | MIC (Mycobacterium kansasii [5]) | MIC (Mycobacterium kansasii [6]) | MIC (Mycobacterium kansasii [7]) | MIC (Mycobacterium avium [8]) | MIC (Mycobacterium kansasii [9]) | MIC [10] | Safety index [11] | CC50 (HeLa) | MIC (Mycobacterium kansasii [12]) | MIC (Mycobacterium kansasii [13]) | MIC (Mycobacterium kansasii [14])
1 | O=[N+]([O-])c1ccc(CSc2nc3ccccc3s2)cc1 | > 125 µM | 32 µM (≈ 9.68 µg/mL) | > 32 µM | 32 µM (≈ 9.68 µg/mL) | > 125 µM | 32 µM (≈ 9.68 µg/mL) | > 62 µM | > 62 µM | > 250 µM | > 32 µM | – | – | – | – | –
2 | NC(=S)c1ccc(CSc2nc3ccccc3o2)cc1 | 16 µM (≈ 4.81 µg/mL) | 32 µM (≈ 9.61 µg/mL) | 16 µM (≈ 4.81 µg/mL) | 8 µM (≈ 2.4 µg/mL) | 16 µM (≈ 4.81 µg/mL) | 8 µM (≈ 2.4 µg/mL) | 16 µM (≈ 4.81 µg/mL) | 32 µM (≈ 9.61 µg/mL) | 16 µM (≈ 4.81 µg/mL) | 8 µM (≈ 2.4 µg/mL) | 9.8 | 78.6 µM | – | – | –
3 | O=[N+]([O-])c1ccc(CSc2nc3ccccc3s2)c([N+](=O)[O-])c1 | 4 µM (≈ 1.39 µg/mL) | > 32 µM | 8 µM (≈ 2.78 µg/mL) | 8 µM (≈ 2.78 µg/mL) | > 32 µM | 8 µM (≈ 2.78 µg/mL) | 8 µM (≈ 2.78 µg/mL) | > 32 µM | 16 µM (≈ 5.56 µg/mL) | 2 µM (≈ 0.695 µg/mL) | >72 | > 144 µM | – | – | –
4 | O=[N+]([O-])c1ccc(CSc2nc3ccccc3o2)c([N+](=O)[O-])c1 | 8 µM (≈ 2.65 µg/mL) | > 16 µM | 8 µM (≈ 2.65 µg/mL) | 4 µM (≈ 1.33 µg/mL) | 8 µM (≈ 2.65 µg/mL) | – | – | > 32 µM | – | 8 µM (≈ 2.65 µg/mL) | 17 | 136 µM | 4 µM (≈ 1.33 µg/mL) | 4 µM (≈ 1.33 µg/mL) | 4 µM (≈ 1.33 µg/mL)
5 | O=[N+]([O-])c1ccccc1CSc1nc2ccccc2o1 | > 250 µM | > 125 µM | > 62 µM | 125 µM (≈ 35.8 µg/mL) | > 62 µM | 62 µM (≈ 17.8 µg/mL) | 125 µM (≈ 35.8 µg/mL) | > 125 µM | > 125 µM | > 250 µM | – | – | – | – | –
6 | c1ccc(CSc2nc3ccccc3o2)cc1 | 500 µM (≈ 121 µg/mL) | 62 µM (≈ 15 µg/mL) | 125 µM (≈ 30.2 µg/mL) | 125 µM (≈ 30.2 µg/mL) | 250 µM (≈ 60.3 µg/mL) | 32 µM (≈ 7.72 µg/mL) | 250 µM (≈ 60.3 µg/mL) | 125 µM (≈ 30.2 µg/mL) | 250 µM (≈ 60.3 µg/mL) | 250 µM (≈ 60.3 µg/mL) | – | – | – | – | –
7 | NC(=S)c1ccc(CSc2nc3ccccc3s2)cc1 | 8 µM (≈ 2.53 µg/mL) | 16 µM (≈ 5.06 µg/mL) | 8 µM (≈ 2.53 µg/mL) | 4 µM (≈ 1.27 µg/mL) | 8 µM (≈ 2.53 µg/mL) | 4 µM (≈ 1.27 µg/mL) | 8 µM (≈ 2.53 µg/mL) | 32 µM (≈ 10.1 µg/mL) | 8 µM (≈ 2.53 µg/mL) | 4 µM (≈ 1.27 µg/mL) | >39.5 | > 158 µM | – | – | –
8 | N#Cc1ccc(CSc2nc3ccccc3o2)cc1 | > 62 µM | 62 µM (≈ 16.5 µg/mL) | 32 µM (≈ 8.52 µg/mL) | 32 µM (≈ 8.52 µg/mL) | > 32 µM | 16 µM (≈ 4.26 µg/mL) | 32 µM (≈ 8.52 µg/mL) | 62 µM (≈ 16.5 µg/mL) | > 32 µM | > 62 µM | – | – | – | – | –
9 | N#Cc1ccc(CSc2nc3ccccc3s2)cc1 | 62 µM (≈ 17.5 µg/mL) | 32 µM (≈ 9.04 µg/mL) | 32 µM (≈ 9.04 µg/mL) | 125 µM (≈ 35.3 µg/mL) | 32 µM (≈ 9.04 µg/mL) | 16 µM (≈ 4.52 µg/mL) | 250 µM (≈ 70.6 µg/mL) | > 32 µM | > 500 µM | 62 µM (≈ 17.5 µg/mL) | – | – | – | – | –
10 | Sc1nc2ccccc2o1 | 500 µM (≈ 75.6 µg/mL) | 250 µM (≈ 37.8 µg/mL) | 500 µM (≈ 75.6 µg/mL) | 500 µM (≈ 75.6 µg/mL) | 1000 µM (≈ 151 µg/mL) | 250 µM (≈ 37.8 µg/mL) | 1000 µM (≈ 151 µg/mL) | 500 µM (≈ 75.6 µg/mL) | 1000 µM (≈ 151 µg/mL) | 500 µM (≈ 75.6 µg/mL) | – | – | – | – | –
11 | O=[N+]([O-])c1cccc(CSc2nc3ccccc3o2)c1 | 125 µM (≈ 35.8 µg/mL) | > 32 µM | 32 µM (≈ 9.16 µg/mL) | 32 µM (≈ 9.16 µg/mL) | > 32 µM | 32 µM (≈ 9.16 µg/mL) | > 32 µM | > 62 µM | > 32 µM | > 62 µM | – | – | – | – | –
12 | O=[N+]([O-])c1cccc(CSc2nc3ccccc3s2)c1 | > 125 µM | 62 µM (≈ 18.7 µg/mL) | 62 µM (≈ 18.7 µg/mL) | 62 µM (≈ 18.7 µg/mL) | > 62 µM | 32 µM (≈ 9.68 µg/mL) | > 125 µM | 62 µM (≈ 18.7 µg/mL) | > 125 µM | > 62 µM | – | – | – | – | –
13 | O=[N+]([O-])c1cc(CSc2nc3ccccc3s2)cc([N+](=O)[O-])c1 | 2 µM (≈ 0.695 µg/mL) | 62 µM (≈ 21.5 µg/mL) | 32 µM (≈ 11.1 µg/mL) | 16 µM (≈ 5.56 µg/mL) | > 62 µM | – | 16 µM (≈ 5.56 µg/mL) | 62 µM (≈ 21.5 µg/mL) | > 62 µM | 2 µM (≈ 0.695 µg/mL) | >72 | > 144 µM | – | – | –
14 | N#Cc1cccc(CSc2nc3ccccc3o2)c1 | 125 µM (≈ 33.3 µg/mL) | 62 µM (≈ 16.5 µg/mL) | 62 µM (≈ 16.5 µg/mL) | 32 µM (≈ 8.52 µg/mL) | 62 µM (≈ 16.5 µg/mL) | 32 µM (≈ 8.52 µg/mL) | 62 µM (≈ 16.5 µg/mL) | 62 µM (≈ 16.5 µg/mL) | 125 µM (≈ 33.3 µg/mL) | 125 µM (≈ 33.3 µg/mL) | – | – | – | – | –
15 | N#Cc1cccc(CSc2nc3ccccc3s2)c1 | 250 µM (≈ 70.6 µg/mL) | 32 µM (≈ 9.04 µg/mL) | 62 µM (≈ 17.5 µg/mL) | 125 µM (≈ 35.3 µg/mL) | 125 µM (≈ 35.3 µg/mL) | 32 µM (≈ 9.04 µg/mL) | 250 µM (≈ 70.6 µg/mL) | 62 µM (≈ 17.5 µg/mL) | 500 µM (≈ 141 µg/mL) | 62 µM (≈ 17.5 µg/mL) | – | – | – | – | –
16 | O=[N+]([O-])c1ccccc1CSc1nc2ccccc2s1 | 500 µM (≈ 151 µg/mL) | 125 µM (≈ 37.8 µg/mL) | 32 µM (≈ 9.68 µg/mL) | 62 µM (≈ 18.7 µg/mL) | 125 µM (≈ 37.8 µg/mL) | – | 125 µM (≈ 37.8 µg/mL) | > 250 µM | – | 125 µM (≈ 37.8 µg/mL) | – | – | 500 µM (≈ 151 µg/mL) | – | 32 µM (≈ 9.68 µg/mL)
17 | O=[N+]([O-])c1ccc(CSc2nc3ccccc3o2)cc1 | > 125 µM | > 32 µM | 32 µM (≈ 9.16 µg/mL) | 32 µM (≈ 9.16 µg/mL) | > 32 µM | 32 µM (≈ 9.16 µg/mL) | 32 µM (≈ 9.16 µg/mL) | > 62 µM | > 62 µM | > 62 µM | – | – | – | – | –
18 | O=[N+]([O-])c1cc(CSc2nc3ccccc3o2)cc([N+](=O)[O-])c1 | 8 µM (≈ 2.65 µg/mL) | > 16 µM | 8 µM (≈ 2.65 µg/mL) | 2 µM (≈ 0.663 µg/mL) | 8 µM (≈ 2.65 µg/mL) | 4 µM (≈ 1.33 µg/mL) | 4 µM (≈ 1.33 µg/mL) | > 32 µM | 4 µM (≈ 1.33 µg/mL) | 8 µM (≈ 2.65 µg/mL) | >18.9 | > 151 µM | – | – | –
19 | NNC(=O)c1ccncc1 [ISONIAZID] | 1 µM (≈ 0.137 µg/mL) | > 250 µM | 2 µM (≈ 0.274 µg/mL) | > 250 µM | 4 µM (≈ 0.549 µg/mL) | 2 µM (≈ 0.274 µg/mL) | > 250 µM | > 250 µM | > 250 µM | 0.5 µM (≈ 0.0686 µg/mL) | – | – | – | – | –
